Data on one compound can be found in ChEMBL document CHEMBL5033998, “Discovery of DDO-2213 as a Potent and Orally Bioavailable Inhibitor of the WDR5-Mixed Lineage Leukemia 1 Protein-Protein Interaction for the Treatment of MLL Fusion Leukemia” (J Med Chem, 2021).

The nature of data set [1]: Permeability of compound at pH 7.4 incubated for 4 hrs by PAMPA assay. Format: ADME. The following applies: read-out: permeability. A digest of the protocol: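 Double-sink PAMPA: compound diluted in pH 7.4 donor buffer, permeation through artificial membrane to acceptor over 4 h at 25 °C; donor and acceptor read by UV; mean ± SD of three independent experiments.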
Background: PAMPA measures passive passage across an artificial lipid membrane.

The nature of data set [2]: AUC (0 to infinity) in Sprague-Dawley rat at 2 mg/kg, iv measured upto 24 hrs by LC-MS/MS analysis. Format: ADME, organism-based. The arrangement: route intravenous, dose 2 mg/kg, time <=24. The following applies: in vivo.
Data set [3] relates to MV4-11. Put plainly: Antitumor activity against human MV4-11 cells xenografted in Balb/c nude mouse assessed as tumor weight inhibition at 80 mg/kg, po administered daily for 21 days relative to control. Format: functional. The following applies: MV4-11, po, 504 h. The essentials: (§1)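 MV4-11 flank xenografts (~5 × 10^6 cells) in female BALB/c nude mice, 6 per group; daily oral dosing (40, 80, 120 mg/kg) or saline vehicle for 21 days, then tumors excised and weighed.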

A short description of data set [4]: Apparent volume of distribution in Sprague-Dawley rat at 10 mg/kg, po measured upto 24 hrs by LC-MS/MS analysis. Format: ADME, organism-based. The following applies: in vivo, read-out: Vz/F. The essentials:
(§2)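 Male SD rats, 6–8 weeks, 220 ± 30 g; single oral dose 10 mg/kg (n = 3). Plasma sampled at 0, 0.25, 0.5, 1, 2, 4, 6, 8 and 24 h, stored at −80 °C, quantified by LC-MS/MS; parameters reported as mean ± SEM.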

Data set [5] can be described thus: Oral bioavailability in Sprague-Dawley rat at 10 mg/kg measured upto 24 hrs by LC-MS/MS analysis. Format: ADME, organism-based. The following applies: in vivo. The essentials: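 Bioavailability from paired rat groups (male SD, n = 3 each): 10 mg/kg oral vs 2 mg/kg i.v.; plasma sampled to 24 h and measured by LC-MS/MS.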
In data set [6] the test system is MV4-11. Briefly: Antitumor activity against human MV4-11 cells xenografted in Balb/c nude mouse assessed as tumor weight inhibition at 120 mg/kg, po administered daily for 21 days relative to control. Format: functional. As to conditions: MV4-11, po, 504 h. The essentials:
as §1
(A xenograft is tissue or cells of one species grown in another, often human tumour cells in immunodeficient mice.)

Data set [7] addresses T1, Histone-lysine N-methyltransferase EHMT2 (Homo sapiens, UniProt Q96KQ7).
T1 sequence (Q96KQ7 whole entry): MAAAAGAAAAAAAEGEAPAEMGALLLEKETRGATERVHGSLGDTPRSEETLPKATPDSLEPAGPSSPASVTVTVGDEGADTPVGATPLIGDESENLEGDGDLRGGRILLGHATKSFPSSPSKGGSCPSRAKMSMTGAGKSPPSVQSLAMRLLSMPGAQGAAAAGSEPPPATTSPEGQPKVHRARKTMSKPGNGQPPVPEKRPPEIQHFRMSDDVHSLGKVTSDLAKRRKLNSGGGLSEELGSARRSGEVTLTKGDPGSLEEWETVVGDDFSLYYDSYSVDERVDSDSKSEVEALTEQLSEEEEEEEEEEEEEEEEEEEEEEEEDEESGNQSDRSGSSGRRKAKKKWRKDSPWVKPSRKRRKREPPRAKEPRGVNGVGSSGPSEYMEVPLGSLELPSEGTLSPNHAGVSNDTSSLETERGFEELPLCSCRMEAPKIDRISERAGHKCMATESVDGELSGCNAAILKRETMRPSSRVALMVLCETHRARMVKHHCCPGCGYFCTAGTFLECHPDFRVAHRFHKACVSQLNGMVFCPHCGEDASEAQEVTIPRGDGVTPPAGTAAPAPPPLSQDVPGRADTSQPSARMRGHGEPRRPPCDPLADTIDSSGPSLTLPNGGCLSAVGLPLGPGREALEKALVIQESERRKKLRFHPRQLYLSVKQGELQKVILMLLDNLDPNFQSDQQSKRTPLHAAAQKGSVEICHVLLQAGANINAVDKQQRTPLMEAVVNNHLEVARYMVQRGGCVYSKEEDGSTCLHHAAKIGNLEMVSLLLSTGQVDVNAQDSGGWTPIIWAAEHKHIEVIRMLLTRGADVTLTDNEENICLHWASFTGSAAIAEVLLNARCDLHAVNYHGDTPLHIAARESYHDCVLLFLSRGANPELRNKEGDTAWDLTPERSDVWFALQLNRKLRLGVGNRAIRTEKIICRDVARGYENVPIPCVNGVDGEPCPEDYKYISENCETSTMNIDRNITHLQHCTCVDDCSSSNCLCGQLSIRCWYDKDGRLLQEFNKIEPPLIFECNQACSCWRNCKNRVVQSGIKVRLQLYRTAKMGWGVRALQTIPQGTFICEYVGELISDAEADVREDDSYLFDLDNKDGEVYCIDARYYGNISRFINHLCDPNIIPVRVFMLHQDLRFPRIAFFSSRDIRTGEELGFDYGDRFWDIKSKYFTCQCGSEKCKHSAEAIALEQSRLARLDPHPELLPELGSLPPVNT
Put plainly: Inhibition of G9a (unknown origin) assessed as effect on H3K9 methylation incubated for 30 mins by Alphascreen assay. A digest of the protocol:
(§3)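 AlphaScreen: enzyme, SAM and compound mixed in 10 mM PBS for 30 min at room temperature; acceptor beads and substrate antibody added, 30 min at room temperature, then streptavidin donor beads; read on AlphaScreen reader.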
(In general: Alpha assays give light when donor and acceptor beads are brought close together.)

The nature of data set [8]: Metabolic stability in human liver microsomes assessed as clearance at 1 uM in presence of NADPH by LC-MS/MS analysis. Format: ADME, Microsome. A digest of the protocol: (§4)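 Compound at 1 μM preincubated 5 min at 37 °C with human or rat liver microsomes (0.7 mg/mL) in 100 mM PBS pH 7.4; reaction started with 1 mM NADPH.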
The test system of data set [9] is MV4-11. Put plainly: Antitumor activity against human MV4-11 cells xenografted in Balb/c nude mouse assessed as tumor growth inhibition at 120 mg/kg, po administered daily for 21 days relative to control. Format: functional. As to conditions: MV4-11, po, 504 h, time 21 day, read-out: TGI. A digest of the protocol: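 Female BALB/c nude mice (6–8 weeks) given ~5 × 10^6 MV4-11 cells in 0.2 mL PBS into the flank; at 100–150 mm3 randomized (6/group) to vehicle (0.9% saline) or 40, 80, 120 mg/kg oral (hydrochloride salt) daily for 21 days. Volume = length × width²/2 every other day; GI% = [1 − (TVt − TV0)/(CVt − CV0)] × 100%.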

In data set [10] the target is Histone-lysine N-methyltransferase, H3 lysine-79 specific (Homo sapiens, UniProt Q8TEK3). Put plainly: Inhibition of DOT1L (unknown origin) assessed as effect on H3K79 methylation incubated for 30 mins by Alphascreen assay. The essentials: as §3
The subject of the next data set is MOLM-13. Briefly: Antiproliferative activity against human MOLM-13 cells assessed as cell viability incubated for 72 hrs by CCK8 assay. Format: functional, cell-based. The following applies: MOLM-13, 72 h. A digest of the protocol:
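Cells seeded at 3000–6000 per well, exposed to inhibitor at several concentrations for 72 h; viability read with CCK8 kit. MV4-11 and K562 grown in modified IMDM + 10% FBS, pen/strep; MOLM-13 in RPMI-1640 + 10% FBS; HUVEC in modified DMEM + 10% FBS; 37 °C, 5% CO2. IC50 as mean ± SD of three independent experiments.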

A short description of data set [11]: Metabolic stability in rat liver microsomes assessed as clearance at 1 uM in presence of NADPH by LC-MS/MS analysis. Format: ADME, Microsome. A digest of the protocol: as §4
Data set [12] can be described thus: MRT in Sprague-Dawley rat at 10 mg/kg, po measured upto 24 hrs by LC-MS/MS analysis. Format: ADME, organism-based. As to conditions: in vivo. A digest of the protocol:
as §2

Histone-lysine N-methyltransferase, H3 lysine-79 specific, sequence (Q8TEK3 whole entry): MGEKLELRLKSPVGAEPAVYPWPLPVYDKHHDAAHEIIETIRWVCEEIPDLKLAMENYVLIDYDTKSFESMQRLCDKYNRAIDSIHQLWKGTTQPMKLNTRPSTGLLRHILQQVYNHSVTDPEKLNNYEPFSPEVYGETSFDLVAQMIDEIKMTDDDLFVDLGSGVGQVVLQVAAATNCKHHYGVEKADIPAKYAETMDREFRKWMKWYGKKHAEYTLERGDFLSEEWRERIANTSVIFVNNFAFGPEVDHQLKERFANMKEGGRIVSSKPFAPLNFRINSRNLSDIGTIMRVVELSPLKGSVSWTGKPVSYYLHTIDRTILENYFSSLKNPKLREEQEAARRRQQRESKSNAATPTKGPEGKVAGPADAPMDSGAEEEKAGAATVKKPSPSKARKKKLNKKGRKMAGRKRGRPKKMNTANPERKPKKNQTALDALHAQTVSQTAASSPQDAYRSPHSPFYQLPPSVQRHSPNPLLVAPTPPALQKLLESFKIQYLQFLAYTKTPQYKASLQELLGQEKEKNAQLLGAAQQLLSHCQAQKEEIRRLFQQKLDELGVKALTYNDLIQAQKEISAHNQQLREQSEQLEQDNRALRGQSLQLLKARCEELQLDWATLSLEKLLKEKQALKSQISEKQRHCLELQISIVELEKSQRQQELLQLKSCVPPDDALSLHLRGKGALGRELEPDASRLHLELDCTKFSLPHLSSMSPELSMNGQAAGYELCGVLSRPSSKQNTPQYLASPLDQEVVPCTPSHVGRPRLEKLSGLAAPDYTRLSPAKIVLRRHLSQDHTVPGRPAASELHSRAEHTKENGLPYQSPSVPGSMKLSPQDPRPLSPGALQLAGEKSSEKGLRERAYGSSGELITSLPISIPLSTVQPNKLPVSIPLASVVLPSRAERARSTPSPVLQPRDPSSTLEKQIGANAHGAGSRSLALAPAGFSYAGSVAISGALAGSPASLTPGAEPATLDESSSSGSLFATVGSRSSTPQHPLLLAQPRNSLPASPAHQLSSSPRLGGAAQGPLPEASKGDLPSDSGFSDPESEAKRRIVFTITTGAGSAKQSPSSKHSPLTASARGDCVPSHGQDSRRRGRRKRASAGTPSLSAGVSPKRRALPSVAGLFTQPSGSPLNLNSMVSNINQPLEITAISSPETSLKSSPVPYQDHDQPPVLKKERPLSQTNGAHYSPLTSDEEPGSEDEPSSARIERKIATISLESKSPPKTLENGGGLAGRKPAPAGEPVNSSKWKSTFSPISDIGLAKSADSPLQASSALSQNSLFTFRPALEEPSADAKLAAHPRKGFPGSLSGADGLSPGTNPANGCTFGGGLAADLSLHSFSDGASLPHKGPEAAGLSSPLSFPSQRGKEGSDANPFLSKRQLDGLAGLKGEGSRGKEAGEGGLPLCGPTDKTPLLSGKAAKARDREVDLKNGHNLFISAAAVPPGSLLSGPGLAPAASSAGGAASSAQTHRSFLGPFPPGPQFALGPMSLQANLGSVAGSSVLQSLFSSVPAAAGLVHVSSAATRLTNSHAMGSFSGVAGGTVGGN

In the case of `CN1CCN(c2cc(F)c(-c3ccc(C(=O)N(C)C)cc3)cc2Nc2ncnc(Cl)c2N)CC1`, in data set [1], the Papp at 4 h worked out at 20.2 ×10⁻⁶ cm/s. Also, in data set [2], the AUC(0-inf) was 424 ng·h/mL. Besides, in the data set with MV4-11 [3], the inhibition in vivo at 80 mg/kg was found to be 51.6%. Further, the Vd/F in [4] was 37.1 L/kg. The compound also gave a bioavailability in [5] of 82.1%. The inhibition in vivo at 120 mg/kg in the data set with MV4-11 [6] was 56.8%; in the data set on MV4-11 [9] it was 54.5%. For the same compound, the IC50 was over 100 µM in data set [7], over 100 µM in data set [10] and 13.1 µM in the data set on MOLM-13. Moreover, the CLH in data set [8] was found to be 14.1 µL/min/mg; in data set [11] it was 15 µL/min/mg. In data set [12], this compound had an MRT of 5.42 h.

In general, AUC(0-inf) refers to the area under the concentration-time curve extrapolated to infinity. Low values mean less exposure, high ones more exposure. By bioavailability is commonly meant dose-corrected exposure relative to a reference, in per cent. Low readings indicate poor availability, high ones good availability. By IC50 is commonly meant the point on the concentration scale where inhibition reaches its midpoint. For orientation: MRT means the average time that molecules of a dose stay in the body.
